Measurements: ChEMBL document CHEMBL1121520, “Synthesis of analogues of the carboxyl protease inhibitor pepstatin. Effects of structure on inhibition of pepsin and renin” (J Med Chem, 1980)

Legend:
Renin (Sus scrofa) = assay: Inhibition of renin was measured using hog kidney renin and the radiolabeled synthetic substrate, H-Ile-His-Pro-Phe-His-Leu-[14C]Leu-Val-Tyr-Ser-OH
Pepsin A [1] = target: Pepsin A (Sus scrofa, UniProt P00791); assay: Pepsin inhibition was measured using the synthetic heptapeptide substrate Phe-Gly-His-Phe-(N02)-Phe-Ala- Phe-OMe
Method in brief: (§1)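 Nitrophenylalanine-containing heptapeptide substrate hydrolysis by pepsin; run at five substrate and three inhibitor concentrations per analogue, with Ki calculated by a previously described method.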

Pepsin A [2] = target: Pepsin A (Homo sapiens, UniProt P0DJD9); assay: Pepsin inhibition using synthetic heptapeptide substrate Phe-Gly-His-Phe-(N02)-Phe-Ala- Phe-OMe
Method in brief: as §1

Sequence of Pepsin A (Sus scrofa, UniProt P00791) (P00791 whole entry): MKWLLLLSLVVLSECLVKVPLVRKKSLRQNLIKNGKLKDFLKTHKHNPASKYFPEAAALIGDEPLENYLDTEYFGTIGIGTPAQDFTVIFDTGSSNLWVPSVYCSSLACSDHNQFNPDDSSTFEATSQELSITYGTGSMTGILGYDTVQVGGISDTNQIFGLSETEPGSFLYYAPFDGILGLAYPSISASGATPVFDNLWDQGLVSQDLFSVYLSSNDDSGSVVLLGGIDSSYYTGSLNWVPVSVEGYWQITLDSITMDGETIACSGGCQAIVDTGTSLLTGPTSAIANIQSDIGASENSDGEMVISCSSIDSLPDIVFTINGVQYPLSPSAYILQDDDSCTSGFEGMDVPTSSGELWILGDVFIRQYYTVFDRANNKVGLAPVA
Sequence of Pepsin A (Homo sapiens, UniProt P0DJD9) (P0DJD9 whole entry): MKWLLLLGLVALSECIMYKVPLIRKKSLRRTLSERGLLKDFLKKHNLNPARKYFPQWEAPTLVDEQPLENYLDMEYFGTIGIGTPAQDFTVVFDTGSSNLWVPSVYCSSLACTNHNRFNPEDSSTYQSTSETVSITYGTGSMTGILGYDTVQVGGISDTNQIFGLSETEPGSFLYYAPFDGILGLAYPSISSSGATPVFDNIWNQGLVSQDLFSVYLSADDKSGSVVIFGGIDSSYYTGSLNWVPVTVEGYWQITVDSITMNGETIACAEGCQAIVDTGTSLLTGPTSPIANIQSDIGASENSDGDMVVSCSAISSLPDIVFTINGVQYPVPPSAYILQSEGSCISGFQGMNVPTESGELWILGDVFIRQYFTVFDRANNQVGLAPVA

IC50 (Renin (Sus scrofa)) | Ki (Pepsin A [1]) | Ki (Pepsin A [2]) | Structure (SMILES)
> 330000 nM | 350 nM |  | CC(C)CCNC(=O)[C@@H](C)NC(=O)C[C@H](O)C(CC(C)C)NC(=O)CC(C)C (stereo partly drawn)
 | 1.1 nM |  | CC(C)CCNC(=O)[C@H](C)NC(=O)C[C@H](O)C(CC(C)C)NC(=O)[C@H](NC(=O)CC(C)C)C(C)C (stereo partly drawn)
 | 0.9 nM |  | CC(C)CCNC(=O)[C@H](C)NC(=O)C[C@H](O)NC(C(=O)[C@H](NC(=O)CC(C)C)C(C)C)c1ccccc1 (stereo partly drawn)
> 330000 nM | ~1000 nM |  | CC(C)CC(=O)N[C@@H](C(=O)N[C@@H](CC(C)C)C(O)CC(N)=O)C(C)C (stereo partly drawn)
 |  | 3000 nM | CC(C)CCNC(=O)[C@H](C)NC(=O)C[C@@H](O)C(CC(C)C)NC(=O)[C@H](NC(=O)CC(C)C)C(C)C (stereo partly drawn)
 | 0.0457 nM |  | CC(C)CC(=O)N[C@@H](C(=O)N[C@@H](C(=O)NC(CC(C)C)[C@@H](O)CC(=O)N[C@H](C)C(=O)NC(CC(C)C)[C@@H](O)CO)C(C)C)C(C)C (stereo partly drawn)
